Laboratory results as given in article PMC6774347 (European Journal of Organic Chemistry, 2019).

How the values were obtained:
TK+ VZV = test: Antiviral assay, plaque formation in HEL cells; format: cell-based, varicella-zoster virus (VZV); settings: Human alphaherpesvirus 3, HEL
CEM leukemia cell line = test: Differential nuclear staining; format: cell-based, human; settings: 48 h; for Concentration inducing significant death in CEM cells: tested 100 µM to 0.5 µM; for CEM cell death (in words): at the prepared / highest soluble concentrations
In short: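 Live-cell imaging differential nuclear staining with Hoechst 33342 (all nuclei) and propidium iodide (dead cells). DMSO stocks at highest soluble concentration were serially diluted and added to cells in complete medium (final 1 % v/v DMSO), 100 µM down to 0.5 µM. Read at 48 h in quadruplicate. Controls were untreated, 1 % DMSO and 1.62 mM H2O2. CC50 (50 % membrane-integrity loss versus untreated) was linearly interpolated between the two concentrations nearest 50 %.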

TK– VZV = test: Antiviral assay, plaque formation in HEL cells; format: cell-based, varicella-zoster virus (VZV); settings: Human alphaherpesvirus 3, HEL
[1] = Compound solubility in DMSO stock and in the biological assays; format: physicochemical; settings: for Solubility (in words): stock solutions at highest soluble concentration in DMSO; for Compound crystallization in treated cells: CEM cells in complete media, 1 % v/v DMSO
[2] = system: MDA-MB-231 (MB-231) triple-negative breast cancer cell line; test: Differential nuclear staining; format: cell-based; settings: Homo sapiens, MDA-MB-231, 72 h
In short: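 MDA-MB-231 cells were stained with Hoechst 33342 and propidium iodide and imaged live. Serial dilutions from 100 µM (to 0.5 µM) in DMSO were added directly to cell-containing wells (final 1 % v/v DMSO). Read at 72 h in quadruplicate. Controls were untreated, 1 % DMSO and 1.62 mM H2O2. CC50 was linearly interpolated between the two concentrations flanking 50 % death relative to untreated cells.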

CEM cells = test: Annexin V-FITC / propidium iodide apoptosis assay; format: cell-based, human; settings: 24 h, annexin-FITC and PI staining

COc1cc(OC)cc(-c2cn(-c3cc(=O)oc4ccc(Br)cc34)nn2)c1 [Compound 22, 6‐Bromo‐4‐(4‐(3,5‐dimethoxyphenyl)‐1H‐1,2,3‐triazol‐1‐yl)‐2H‐chromen‐2‐one]
EC50 (TK+ VZV): 58.5 µM
Concentration inducing significant death in CEM cells (CEM leukemia cell line): approximately 10 µM

COc1cc(-c2cn(-c3ccccc3)nn2)cc(OC)c1OC [Compound 20, 1‐Phenyl‐4‐(3,4,5‐trimethoxyphenyl)‐1H‐1,2,3‐triazole]
EC50 (TK+ VZV): 39.9 µM
EC50 (TK– VZV): 39.1 µM
Solubility (in words) [1]: the most readily soluble of the compounds
CC50 [2]: 55.4 µM
Mode of cell death (apoptosis vs necrosis) (CEM cells): preferentially induces cell death via apoptosis

COc1cc(-c2cn(-c3cc(=O)oc4ccc(Cl)cc34)nn2)cc(OC)c1OC [Compound 15, 6‐Chloro‐4‐(4‐(3,4,5‐trimethoxyphenyl)‐1H‐1,2,3‐triazol‐1‐yl)‐2H‐chromen‐2‐one]
Solubility (in words) [1]: one of the least soluble compounds in the series
CEM cell death (in words) (CEM leukemia cell line): demonstrated cytotoxicity at its highest soluble concentration

COc1cc(-c2cn(-c3cc(=O)oc4ccccc34)nn2)cc(OC)c1OC [Compound 13, 4‐(4‐(3,4,5‐Trimethoxyphenyl)‐1H‐1,2,3‐triazol‐1‐yl)‐2H‐chromen‐2‐one]
Compound crystallization in treated cells [1]: significant compound crystallization
CEM cell death (in words) (CEM leukemia cell line): did not induce quantifiable CEM cell death

COc1cc(-c2cn(-c3cc(=O)oc4ccc(C)cc34)nn2)cc(OC)c1OC [Compound 14, 6‐Methyl‐4‐(4‐(3,4,5‐trimethoxyphenyl)‐1H‐1,2,3‐triazol‐1‐yl)‐2H‐chromen‐2‐one]
CEM cell death (in words) (CEM leukemia cell line): did not induce significant CEM cell death

COc1cc(-c2cn(-c3cc(=O)oc4cc(C)ccc34)nn2)cc(OC)c1OC [Compound 18, 7‐Methyl‐4‐(4‐(3,4,5‐trimethoxyphenyl)‐1H‐1,2,3‐triazol‐1‐yl)‐2H‐chromen‐2‐one]
Compound crystallization in treated cells [1]: significant compound crystallization
CEM cell death (in words) (CEM leukemia cell line): did not induce quantifiable CEM cell death

COc1ccc(-c2cn(-c3cc(=O)oc4ccc(Br)cc34)nn2)cc1 [Compound 23, 6‐Bromo‐4‐(4‐(4‐methoxyphenyl)‐1H‐1,2,3‐triazol‐1‐yl)‐2H‐chromen‐2‐one]
Concentration inducing significant death in CEM cells (CEM leukemia cell line): approximately 10 µM

COc1cc(-c2cn(-c3cc(=O)oc4c(Cl)cc(Cl)cc34)nn2)cc(OC)c1OC [Compound 17, 6,8‐Dichloro‐4‐(4‐(3,4,5‐trimethoxyphenyl)‐1H‐1,2,3‐triazol‐1‐yl)‐2H‐chromen‐2‐one]
EC50 (TK+ VZV): 66.9 µM
CEM cell death (in words) (CEM leukemia cell line): did not induce significant CEM cell death

COc1cccc(-c2cn(-c3cc(=O)oc4ccc(Br)cc34)nn2)c1 [Compound 24, 6‐Bromo‐4‐(4‐(3‐methoxyphenyl)‐1H‐1,2,3‐triazol‐1‐yl)‐2H‐chromen‐2‐one]
Concentration inducing significant death in CEM cells (CEM leukemia cell line): approximately 10 µM

COc1cc(-c2cn(-c3cc(=O)oc4ccc(Br)cc34)nn2)cc(OC)c1OC [Compound 16, 6‐Bromo‐4‐(4‐(3,4,5‐trimethoxyphenyl)‐1H‐1,2,3‐triazol‐1‐yl)‐2H‐chromen‐2‐one]
Solubility (in words) [1]: relatively soluble
CEM cell death (in words) (CEM leukemia cell line): did not induce significant CEM cell death

COc1ccc2c(-n3cc(-c4cc(OC)c(OC)c(OC)c4)nn3)cc(=O)oc2c1 [Compound 19, 7‐Methoxy‐4‐(4‐(3,4,5‐trimethoxyphenyl)‐1H‐1,2,3‐triazol‐1‐yl)‐2H‐chromen‐2‐one]
Compound crystallization in treated cells [1]: significant compound crystallization
CEM cell death (in words) (CEM leukemia cell line): did not induce quantifiable CEM cell death
